The record followed here is ChEMBL document CHEMBL1149072, “Cytotoxic constituents of Baccharis gaudichaudiana” (1994).

Holding throughout (assay type): functional
Assay [1] deals with Col2. The experiment in a line: Cytotoxicity against human Col2 cells. To be noted: read-out: ED50 (the source's name). In outline: (§1)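 These human cancer cell lines were established from primary tumors at the authors' institution. Cytotoxicity was assessed in 96-well microtiter plates by a previously described protocol and expressed as ED50 in µg/ml.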
The subject of assay [2] is Lu1. The experiment in a line: Cytotoxicity against human Lu1 cells. The following applies: read-out: ED50 (the source's name). In outline: as §1
The test system of assay [3] is P388. In words: Cytotoxicity against mouse P388 cells. To be noted: read-out: ED50 (the source's name). In outline: (§2)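 The cell lines came from ATCC. Cytotoxicity was run in 96-well microtiter plates by a previously described method and reported as ED50 in µg/ml.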
A short description of assay [4]: Cytotoxicity against human BC1 cells. The following applies: read-out: ED50 (the source's name). In outline: as §1
Assay [5] relates to SK-MEL-2. In words: Cytotoxicity against human SK-MEL-2 cells. The following applies: read-out: ED50 (the source's name).
Assay [6] is described as follows: Cytotoxicity against human KBV1 cells. To be noted: KB-V1, read-out: ED50 (the source's name). In outline: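 The KB-V1 line is multidrug resistant. It was derived from KB cells by extended exposure to sublethal vinblastine. It was tested in 96-well microtiter plates by a previously described method, with ED50 in µg/ml as the read-out.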
Assay [7] has as its system HT-1080. In words: Cytotoxicity against human HT1080 cells. The following applies: read-out: ED50 (the source's name). In outline:
as §2

The test system of assay [8] is KB. The experiment in a line: Cytotoxicity against human KB cells. To be noted: read-out: ED50 (the source's name). The essentials: as §2

SMILES strings stand for the structures. Converted amounts (≈) assume the structure as drawn.

Regarding `C[C@H]1CC=C2C(CO)(CO)CCC[C@]2(C)C1CC[C@@H](CCO)COC(=O)/C=C/c1ccc(O)cc1` (stereo partly drawn) [GUADICHAUDOL C], the EC50 in assay [1] is 19.3 µg/mL (≈ 39.7 µM); in assay [2], 13.1 µg/mL (≈ 26.9 µM); in assay [3], 2.4 µg/mL (≈ 4.93 µM); in assay [4], 19 µg/mL (≈ 39 µM); in assay [5] it was 11.2 µg/mL (≈ 23 µM); in assay [6], 4.7 µg/mL (≈ 9.66 µM). In addition, the figures for the EC50 in assay [7] and in assay [8] were 12.4 µg/mL (≈ 25.5 µM) and more than 20 µg/mL, respectively.

As to `C[C@@H]1CC[C@@]23COC(=O)[C@H]2C[C@@H](O)C=C3[C@@]1(C)CCc1ccoc1` [GUADICHAUDONE], the EC50 in assay [1] was more than 20 µg/mL; in assay [2] it was more than 20 µg/mL; in assay [3] it was 11.7 µg/mL (≈ 35.4 µM); in assay [4], more than 20 µg/mL; in assay [5], more than 20 µg/mL; in assay [6] it was more than 20 µg/mL. In addition, the EC50 in assay [7] and in assay [8] was more than 20 µg/mL each time.

Regarding `C=C1CC[C@@H]2[C@H]([C@H]3[C@H]1CC[C@]3(C)O)C2(C)C` [SPATHULENOL], the EC50 in assay [1] was more than 20 µg/mL; in assay [2], more than 20 µg/mL; in assay [3], more than 20 µg/mL; in assay [4], more than 20 µg/mL; in assay [5] it was 6.3 µg/mL (≈ 28.6 µM); in assay [6], more than 20 µg/mL. The EC50 in assay [7] and in assay [8] was more than 20 µg/mL in each case.

Turning to `CC(=O)O[C@@H]1C=C2C(=O)OC[C@]23CC[C@@H](C)[C@](C)(CCC2=CC(=O)OC2)C3C1` (stereo partly drawn) [ARTICULIN ACETATE], the EC50 in assay [1] is more than 20 µg/mL; in assay [2], more than 20 µg/mL; in assay [3], 1.7 µg/mL; in assay [4], more than 20 µg/mL; in assay [5] it was more than 20 µg/mL; in assay [6], more than 20 µg/mL. The EC50 in assay [7] and in assay [8] was more than 20 µg/mL throughout.

Regarding `COc1c(O)cc2oc(-c3ccc(O)cc3)cc(=O)c2c1O` [HISPIDULIN], the EC50 in assay [1] is more than 20 µg/mL; in assay [2] it was 17.6 µg/mL (≈ 58.6 µM); in assay [3] it was 0.8 µg/mL (≈ 2.66 µM); in assay [4], 19 µg/mL (≈ 63.3 µM); in assay [5], 11.5 µg/mL (≈ 38.3 µM); in assay [6], 2.8 µg/mL (≈ 9.33 µM). The EC50 stood at 5.2 µg/mL (≈ 17.3 µM) in assay [7] and 5.6 µg/mL (≈ 18.7 µM) in assay [8].

Regarding `O=c1cc(-c2ccc(O)cc2)oc2cc(O)cc(O)c12` [APIGENIN], the EC50 in assay [1] is 19.3 µg/mL (≈ 71.4 µM); in assay [2], 14 µg/mL (≈ 51.8 µM); in assay [3], 12.2 µg/mL (≈ 45.1 µM); in assay [4] it was more than 20 µg/mL; in assay [5], 13.6 µg/mL (≈ 50.3 µM); in assay [6] it was 16.8 µg/mL (≈ 62.2 µM). In addition, the values for the EC50 in assay [7] and in assay [8] were 12.2 µg/mL (≈ 45.1 µM) and more than 20 µg/mL, respectively.
